According to ChEMBL document CHEMBL1122545, “N2-(4-Substituted-2,6-dichlorophenyl)-N1,N1-dimethylformamidines as antihypertensive and diuretic agents” (J Med Chem, 1984):

Assays:
[1] = (§1) Diuretic activity was determined expressed as volume of urine excreted in mL was reported at a dose of 100 mg/Kg; assay type: ADME; conditions: in vivo
In short: (§2)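 Male SH rats (Okamoto strain), 16 weeks old, dosed orally by gavage with compound dispersed in 3% starch in normal saline at 2 mL/kg. Oral normal saline load, then individual metabolism cages; 0-5 h urine collected, Na+ and K+ measured by flame photometry. Rats redosed at 24 h without the saline load. MABP and HR taken by femoral arterial puncture under local anesthetic 4 h after the second dose.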

[2] = tested on: Rattus norvegicus; assay: Diuretic activity was determined in SH rats expressed as K(+) (potassium) excreted in milli equivalents was reported for a duration of 5 hours after administration of a dose of 100 mg/Kg.; assay type: ADME, organism-based, Urine; conditions: in vivo; in short: as §2
[3] = Diuretic activity was determined expressed as Na+(sodium) excreted in milli equivalents was reported for a duration of 5 hours after administration of a dose of 100 mg/Kg; assay type: ADME, Urine; conditions: in vivo; in short: as §2
[4] = tested on: Rattus norvegicus; assay: Antihypertensive activity determined as heart rate in SH rats, was reported at a dose of 100 mg/Kg; assay type: functional; in short: as §2
[5] = tested on: Rattus norvegicus; assay: Antihypertensive activity in SH rats, and mean arterial blood pressure was reported at a dose of 100 mg/Kg; assay type: functional, Artery; in short: as §2
[6] = tested on: Rattus norvegicus; assay: Diuretic activity was determined in SH rats expressed as K(+) (potassium) excreted in milli equivalents was reported for a duration of 5 hours after administration of a dose of 100 mg/Kg; assay type: ADME, organism-based, Urine; conditions: in vivo; in short: as §2
[7] = Diuretic activity was determined expressed as Na+(sodium) excreted in milli equivalents was reported for a duration of 5 hours after administration of a dose of 25 mg/Kg; assay type: ADME, Urine; conditions: in vivo; in short: as §2
[8] = Diuretic activity was determined expressed as volume of urine excreted in mL was reported at a dose of 25 mg/Kg; assay type: ADME; conditions: in vivo; in short: as §2
[9] = tested on: Rattus norvegicus; assay: Diuretic activity was determined in SH rats expressed as K(+) (potassium) excreted in milli equivalents was reported for a duration of 5 hours after administration of a dose of 25 mg/Kg.; assay type: ADME, organism-based, Urine; conditions: in vivo; in short: as §2
[10] = tested on: Rattus norvegicus; assay: Antihypertensive activity determined as heart rate in SH rats, was reported at a dose of 25 mg/Kg; assay type: functional; in short: as §2
[11] = tested on: Rattus norvegicus; assay: Antihypertensive activity in SH rats, and mean arterial blood pressure was reported at a dose of 25 mg/Kg; assay type: functional, Artery; in short: as §2
[12] = tested on: Rattus norvegicus; assay: as §1; assay type: ADME, organism-based; conditions: in vivo; in short: as §2
[13] = tested on: Rattus norvegicus; assay: Diuretic activity was determined in SH rats expressed as K(+) (potassium) excreted in milli euivalents was reported for a duration of 5 hours after administration of a dose of 100 mg/Kg.; conditions: in vivo

Row | SMILES | Diuretic activity [1] [mL] | Diuretic activity [2] [m equiv] | Diuretic activity [3] [m equiv] | HR [4] [beats min-1] | MABP [5] [mmHg] | Diuretic activity [6] [m equiv] | Diuretic activity [7] [m equiv] | Diuretic activity [8] [mL] | Diuretic activity [9] [m equiv] | HR [10] [beats min-1] | MABP [11] [mmHg] | Diuretic activity [12] [mL] | Diuretic activity [13] [m equiv]
1 | CN(C)/C=N/c1c(Cl)cc(NCc2cccc(F)c2)cc1Cl | 25 | 0.59 | 1.93 | 290 | 120 | – | – | – | – | – | – | – | –
2 | COc1ccc(CNc2cc(Cl)c(/N=C/N(C)C)c(Cl)c2)cc1F | 16.8 | – | 1.15 | 320 | 113 | 0.43 | – | – | – | – | – | – | –
3 | CN(C)/C=N/c1c(Cl)cc(NCc2ccc(-c3ccccc3)cc2)cc1Cl | 7.3 | 0.5 | 0.46 | 400 | 143 | – | – | – | – | – | – | – | –
4 | CN(C)/C=N/c1c(Cl)cc(NCc2ccc(N(C)C)cc2F)cc1Cl | – | – | – | – | – | – | 2.26 | 23.5 | 0.71 | 400 | 155 | – | –
5 | CN(C)/C=N/c1c(Cl)cc(NCc2ccccc2O)cc1Cl | 12.3 | 0.68 | 0.72 | 340 | 150 | – | – | – | – | – | – | – | –
6 | CC(=O)Nc1ccc(CNc2cc(Cl)c(/N=C/N(C)C)c(Cl)c2)cc1 | – | 0.62 | 0.66 | 340 | 150 | – | – | – | – | – | – | 9.5 | –
7 | CN(C)/C=N/c1c(Cl)cc(NCc2cccc(Br)c2)cc1Cl | 19.3 | – | 1.9 | 350 | 120 | – | – | – | – | – | – | – | 0.48
8 | CN(C)/C=N/c1c(Cl)cc(NCc2cccc(C(F)(F)F)c2)cc1Cl | 21.3 | 0.5 | 2.04 | 420 | 165 | – | – | – | – | – | – | – | –
9 | CCN(CC)c1ccc(CNc2cc(Cl)c(/N=C/N(C)C)c(Cl)c2)cc1 | – | – | – | – | – | – | 2.02 | 21.3 | 0.71 | 400 | 153 | – | –
10 | COc1cc(CNc2cc(Cl)c(/N=C/N(C)C)c(Cl)c2)cc(OC)c1OC | 17.5 | – | 1.4 | 360 | 138 | 0.57 | – | – | – | – | – | – | –
11 | CN(C)/C=N/c1c(Cl)cc(NCc2ccc(N(C)C)cc2)cc1Cl | – | – | – | – | – | – | 0.55 | 5.5 | 0.39 | 450 | 171 | – | –
12 | CN(C)/C=N/c1c(Cl)cc(NCc2ccc(N(C)C)c(Br)c2)cc1Cl | – | – | – | – | – | – | 1.18 | 14 | 0.77 | 420 | 173 | – | –
13 | CN(C)/C=N/c1c(Cl)cc(NCc2ccc(N(C)C)cc2Br)cc1Cl | – | – | – | – | – | – | 1.86 | 19.3 | 0.45 | 280 | 115 | – | –
14 | CN(C)/C=N/c1c(Cl)cc(NCc2cc(Cl)cc(Cl)c2)cc1Cl | – | – | – | – | – | – | 1.34 | 13.8 | 0.42 | 290 | 139 | – | –
15 | COc1ccc(CNc2cc(Cl)c(/N=C/N(C)C)c(Cl)c2)cc1OC | 8.3 | – | 0.47 | 410 | 133 | 0.37 | – | – | – | – | – | – | –
16 | Clc1cccc(Cl)c1NC1=NCCN1 [CLONIDINE] | 16.4 | – | – | 180 | 102 | – | – | – | – | 220 | 113 | – | 0.16
17 | NS(=O)(=O)c1cc2c(cc1Cl)NCNS2(=O)=O [HYDROCHLOROTHIAZIDE] | 13.2 | 0.65 | 1.63 | 436 | 153 | – | – | – | – | – | – | – | –
